Measurements reported in ChEMBL document CHEMBL4196194, “De Novo Design of α-Helical Lipopeptides Targeting Viral Fusion Proteins: A Promising Strategy for Relatively Broad-Spectrum Antiviral Drug Discovery” (J Med Chem, 2018).
pEC50: −log10 of the molar value. In brackets after ≈: the same amount, converted by molar mass. Activity calls are given as the source filed them. The rule behind the calls is not given here. Where a SMILES comes first, the peptide text is derived from it. [ ]: non-standard residue; d: D form. The star is where a group is joined. Palmitoyl = CCCCCCCCCCCCCCCC(=O)*; βAla = NCCC(=O)O

How the values were obtained:
[1] = Cytotoxicity in human TZM-bl cells; type: cell-based
[2] = Solubility in pure water at 2 mg by HPLC-UV method; type: physicochemical
Influenza A virus [3] = test: Binding affinity to influenza A virus hemagglutinin 2 synthetic peptide N66 assessed as melting temperature at 10 uM at pH 5 by CD spectroscopy
Procedure, shortened: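 Thermal unfolding by CD at 222 nm, 10–90 °C at 2 °C/min. Samples held 10 μM peptide: for HR1P in 10 mM phosphate pH 7.4; for N66 in 10 mM sodium acetate with 10 mM sodium phosphate and 150 mM NaCl, pH 5.0.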

[4] = system: Middle East respiratory syndrome-related coronavirus; test: Antiviral activity against MERS-CoV pseudovirus infected in human HuH7 cells treated with 30 mins pre-treated pseudovirus/compopund mixture and measured after 48 hrs by luciferase reporter assay; type: functional, organism-based
Procedure, shortened: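 Serially diluted peptide premixed with MERS-CoV pseudovirus 30 min at 37 °C, then added to Huh-7 cells; medium replaced at 12 h postinfection and cells cultured a further 48 h at 37 °C before luciferase read-out.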

Rattus norvegicus = test: MRT (0 to t) in Sprague-Dawley rat at 5 mg/kg, iv administered as single dose by LC-MS/MS analysis; type: ADME, organism-based; details: in vivo
[5] = Cytotoxicity in human HuH7 cells assessed as reduction in cell viability incubated for 48 hrs by CCK8 assay; type: cell-based, Huh-7
Procedure, shortened: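 Huh-7 cells (1 × 10^5 cells/mL suspension seeded) grown 12 h at 37 °C, 5% CO2, then serially diluted peptide added for 48 h; untreated blank and Triton X-100 controls. CCK-8 added for 2 h, absorbance at 450 nm.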

Influenza A virus [6] = test: Inhibition of influenza A virus infected in MDCK cells assessed as inhibition of viral load treated with compound at 5 to 8 hrs post-infection by RT-qPCR method based time of addition assay; type: functional, organism-based
Procedure, shortened: (§1)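 MDCK cells (2.0 × 10^5/well) washed with PBS, virus adsorbed (MOI 0.05) 60 min at 4 °C, washed, then compound present only during 0–10, 0–2, 2–5, 5–8 or 8–10 h postinfection; cultured in fresh medium to 10 h, total RNA extracted, viral load by absolute one-step RT-qPCR; triplicate, versus PBS control.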

Influenza A virus [7] = test: Inhibition of influenza A virus infected in MDCK cells assessed as inhibition of viral load treated with compound at 8 to 10 hrs post-infection by RT-qPCR method based time of addition assay; type: functional, organism-based; procedure, shortened: as §1
[8] = Cytotoxicity in MDCK cells assessed as reduction in cell viability incubated for 72 hrs by cell-titer-Glo cell viability assay; type: cell-based, Canis lupus familiaris; details: dog
Influenza A virus [9] = test: Antiviral activity against Influenza A virus (A/Puerto Rico/8/1934(H1N1)) infected in HEK293T cells assessed as inhibition of viral replicon activity incubated for 30 hrs by dual-Glo luciferase assay; type: functional, organism-based; details: HEK-293T
Procedure, shortened: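 HEK293T cells (2.5 × 10^4/well) transfected with plasmids for NP, PB1, PB2, PA plus p0LN-S-Luc firefly and pRL-SV40 Renilla reporters; serially diluted compound added 6 h post-transfection, luciferase read after 30 h by Dual-Glo. Activity = firefly/Renilla ratio; % inhibition normalized to positive and negative controls, curve-fitted; three independent measurements.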

CCCCCCCCCCCCCCCC(=O)NCCCC[C@H](NC(=O)CCNC(=O)[C@H](CCCCN)NC(=O)[C@H](CCCCN)NC(=O)[C@H](CCC(N)=O)NC(=O)[C@@H](NC(=O)[C@H](CCC(=O)O)NC(=O)[C@H](CCC(=O)O)NC(=O)[C@@H](NC(=O)[C@H](CCCCN)NC(=O)[C@H](CCCCN)NC(=O)[C@H](CCC(N)=O)NC(=O)[C@@H](NC(=O)[C@H](CCC(=O)O)NC(=O)[C@H](CCC(=O)O)NC(=O)[C@@H](NC(=O)[C@H](CCCCN)NC(=O)[C@H](CCCCN)NC(=O)[C@H](CCC(N)=O)NC(=O)[C@@H](NC(=O)[C@H](CCC(=O)O)NC(=O)[C@H](CCC(=O)O)NC(=O)[C@@H](NC(=O)[C@H](CCCCN)NC(=O)[C@H](CCCCN)NC(=O)[C@H](CCC(N)=O)NC(=O)[C@@H](NC(=O)[C@H](CCC(=O)O)NC(=O)[C@H](CCC(=O)O)NC(=O)[C@@H](NC(=O)[C@H](CCCCN)NC(=O)[C@H](CCCCN)NC(=O)[C@H](CCC(N)=O)NC(=O)[C@@H](NC(=O)[C@H](CCC(=O)O)NC(=O)[C@H](CCC(=O)O)NC(=O)[C@@H](NC(C)=O)[C@@H](C)CC)[C@@H](C)CC)[C@@H](C)CC)[C@@H](C)CC)[C@@H](C)CC)[C@@H](C)CC)[C@@H](C)CC)[C@@H](C)CC)[C@@H](C)CC)[C@@H](C)CC)C(N)=O (Ac-IEEIQKKIEEIQKKIEEIQKKIEEIQKKIEEIQKK[βAla]K(Palmitoyl)-NH2)
CC50 [1]: > 100 µM
solubility [2]: 8870 µg/mL (≈ 1830 µM)
Tm (Influenza A virus [3]): 83.1 °C
Activity [4]: Active
MRT(t) (Rattus norvegicus): 4.1 h
CC50 at 48 h [5]: > 100 µM
inhibition (Influenza A virus [6]): inactive
inhibition (Influenza A virus [7]): inactive
CC50 at 72 h [8]: > 100 µM
pEC50 (Influenza A virus [9]): 5.76
